# Source: PubChem BioAssay (Sanford-Burnham Center for Chemical Genomics)
# SENP8 block-1: inhibitors of human SENP8 protease | inhibition, % at 20 µM | 360,000 tested, 0.64% active | recombinant SENP8, Nedd8 substrate fluorescence; in the data active = inhibition mostly above about 40%, no sharp cut-off; inactive = mostly below about 27%
# Apaf1 inhib: blocks human Apaf-1 apoptosome activity; reconstituted apoptosome caspase-3 activity, DEVD-Rh110 fluorescence; inhibition, % at 20 µM; 330,000 tested, 0.71% active; active = inhibition of at least 40% at 20 µM;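 note: plate controls were DMSO wells for no effect and DEVD-CHO caspase inhibitor wells for full effect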
# Target sequence (O14727 whole entry, looked up): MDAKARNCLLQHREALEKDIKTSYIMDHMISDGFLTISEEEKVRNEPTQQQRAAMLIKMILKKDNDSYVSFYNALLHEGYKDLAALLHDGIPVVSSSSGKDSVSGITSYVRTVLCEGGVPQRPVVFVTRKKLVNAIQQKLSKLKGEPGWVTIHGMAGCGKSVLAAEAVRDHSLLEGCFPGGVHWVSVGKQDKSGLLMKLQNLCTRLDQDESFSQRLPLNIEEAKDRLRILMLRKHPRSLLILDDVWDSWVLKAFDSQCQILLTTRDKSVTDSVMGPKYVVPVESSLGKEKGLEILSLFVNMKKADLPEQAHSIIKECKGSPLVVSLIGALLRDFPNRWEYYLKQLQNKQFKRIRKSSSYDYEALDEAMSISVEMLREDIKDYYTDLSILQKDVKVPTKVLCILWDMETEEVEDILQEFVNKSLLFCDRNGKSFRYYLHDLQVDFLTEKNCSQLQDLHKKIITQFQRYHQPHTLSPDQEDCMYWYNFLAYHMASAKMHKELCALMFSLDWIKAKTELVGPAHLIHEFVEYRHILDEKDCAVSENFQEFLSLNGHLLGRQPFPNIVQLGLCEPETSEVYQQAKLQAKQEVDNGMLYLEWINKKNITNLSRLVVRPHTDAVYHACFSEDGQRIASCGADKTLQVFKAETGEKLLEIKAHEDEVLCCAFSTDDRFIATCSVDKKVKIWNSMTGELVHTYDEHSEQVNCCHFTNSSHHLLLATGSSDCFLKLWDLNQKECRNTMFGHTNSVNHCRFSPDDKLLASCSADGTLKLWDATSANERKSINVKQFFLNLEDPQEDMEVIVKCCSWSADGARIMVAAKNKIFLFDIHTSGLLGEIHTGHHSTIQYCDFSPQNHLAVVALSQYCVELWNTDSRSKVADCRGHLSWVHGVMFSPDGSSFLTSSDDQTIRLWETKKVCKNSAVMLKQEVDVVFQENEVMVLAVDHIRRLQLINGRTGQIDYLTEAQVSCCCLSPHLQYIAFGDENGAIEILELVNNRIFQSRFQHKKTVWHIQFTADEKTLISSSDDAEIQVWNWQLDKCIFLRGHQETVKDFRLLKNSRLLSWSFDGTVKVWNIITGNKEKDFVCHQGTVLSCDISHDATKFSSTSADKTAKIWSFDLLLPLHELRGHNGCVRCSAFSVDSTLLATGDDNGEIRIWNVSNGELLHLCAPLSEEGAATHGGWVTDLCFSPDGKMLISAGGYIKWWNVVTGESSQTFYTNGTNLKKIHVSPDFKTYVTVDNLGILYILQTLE
#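 Assay system – apoptosome proteins · Medium – Hepes buffer, pH 7.5 · Also added – cytochrome c with DEVD-Rh110 · Timing – 30 min compound preincubation, 50 min activation, room temperature · Detection – Rh110 fluorescence, excitation 480 nm, emission 540 nm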
# SENP7 block: blocks the human protease SENP7. 330,000 tested, 1.5% active. recombinant SENP7, Z-RLRGG-aminoluciferin luminescence, 40 min. Q9BQF6. inhibition, % at 5 µM;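 active = inhibition above about 50% at the single test dose, limit read from the data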;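 note: plate controls were DMSO with enzyme for no effect and no enzyme buffer wells for full effect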
# SENP6 block: SENP6 protease inhibition; Q9GZR1; Recombinant SENP6 catalytic domain, aminoluciferin luminescence; inhibition, % at 10 µM; 330,000 tested, 1.8% active;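 active = inhibition above about 50% at the single tested dose, limit read from the data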;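 note: plate controls were DMSO wells with enzyme for no effect and DMSO wells lacking enzyme for full effect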
# SENP8 block-2: blocks the human protease SENP8; Q96LD8; purified SENP8, Z-RLRGG-aminoluciferin cleavage, luminescence; inhibition, % at 10 µM; 330,000 tested, 1.2% active; in the data active = inhibition above about 50%
# UBC13 polyUb: inhibitors of human UBC13 polyubiquitin chain formation. P61088. TR-FRET. inhibition, % at 20 µM. 330,000 tested, 0.47% active; in the data active = inhibition above about 45%, passing the limit was not always enough
# SENP8 inh conf: SENP8 (human) inhibition, single concentration confirmation; shares compounds with SENP8 block-1; purified SENP8, Nedd8-AMC/pro-Nedd8 cleavage fluorescence, 30 min; inhibition, % at 25 µM; 1,400 tested, 15% active; AID 624319; in the data active = inhibition mostly above about 39%, no sharp cut-off; inactive = mostly below about 34%
# Starred values were filed as active, the others as inactive; i = inactive; . = no result given; ! = not active in a repeat. In the library only some 3% were active in any assay of this set; here they are far more common.
SMILES,SENP8 block-1,Apaf1 inhib,SENP7 block,SENP6 block,SENP8 block-2,UBC13 polyUb,SENP8 inh conf
O=C(Nc1ccccc1N1CCCCC1)c1ccc(-c2cccc(Cl)c2)o1,-21,17,7,7,2,0,.
COCc1cn(CC[C@@H]2CC[C@@H](NC(=O)Nc3ccc4c(c3)OCO4)[C@@H](CO)O2)nn1,16,.,.,.,.,.,.
c1ccc(Oc2ccc(-c3ccn[nH]3)cc2)cc1,10,-6,1,-16,-8,6,.
Cc1nc2ccc(NC(=O)c3cc([N+](=O)[O-])cc([N+](=O)[O-])c3Cl)cc2s1,41*,.,.,.,.,.,26
O=C(N/N=C/C=C/c1ccccc1)c1cccs1,7,7,3,-26,-10,0,.
O=C1C2=C(c3ccccc31)[N+](=O)C1CCCCC1N2[O-] (centres undefined),84*,54*,31,50,28,-34,61*
CC1(C)Cc2cccc(OCC(=O)OCC(=O)Nc3cccc(S(N)(=O)=O)c3)c2O1,40*,-8,0,-15,-4,4,8
CC1=CC2(O)OCCN(CCO)C2=CC1=O (centres undefined),44*,-17,3,9,8,-20,32
COc1ccc(CCC(=O)Nc2c(-c3ccc(N(C)C)cc3)[nH][nH]c2=O)cc1,-358,.,.,.,.,.,.
CN(C)c1ccc(NC(=O)CSc2nc3c(c(=O)[nH]2)CCCC3)cc1,45*,-2,3,13,4,0,18
CCn1c(SCc2cccc(C(=O)O)c2)nnc1-c1ccccc1,48*,-5,1,-2,0,-7,22
CCCc1nc2ccccc2n1CCOc1ccccc1,42*,15,8,-10,-4,9,7
CCS(=O)(=O)N1CCN(c2ccc([N+](=O)[O-])c(NC(C)c3ccccc3)c2)CC1 (centres undefined),60*,16,2,-1,0,-20,1
CC(C)[C@H](NC(=O)N1c2ccccc2NC(=O)[C@@H]1C(C)C)C(=O)N[C@H](Cc1ccccc1)C(=O)O,40*,-5,-9,0,1,-13,0
NC(=O)c1nsc(C(=O)N(c2ccccc2)C(C(=O)NCC2CCCO2)c2ccc(F)cc2)c1N (centres undefined),-303,7,-1,-8,10,22,.
CCC(C)[C@H]1CNC(=O)C(=O)N1CCCCC1CCCCC1 (some centres undefined),7,.,.,.,.,.,.
CCOc1ccc(N2C(=O)CC(n3nc(C)cc3C)C2=O)cc1 (centres undefined),45*,14,-2,-25,-4,0,5
CCN(CC)c1ccc(/C=N/NC(=O)c2ccccn2)cc1,-241,-1,28,1,11,-12,.
CC(=O)Oc1ccc2c(c1)C(=O)CCCCCC(=O)O2,5,.,.,.,.,.,.
CC(NC(=O)c1ccc(Cn2cc([N+](=O)[O-])cn2)o1)c1ccccc1 (centres undefined),50*,2,6,1,3,-5,16
COc1ccc(N2C(=O)[C@@H]3[C@H](C2=O)[C@H]2c4ccccc4C=CN2[C@@H]3C(=O)Nc2ccccc2)cc1,44*,67*,-4,20,-7,-15,80*
O=C(O)c1cccc(C(=O)O)c1,45*,15,12,-9,-17,0,12
CC[C@H](CO)Oc1cc(NCc2cccc(N)c2)c2ncn(C(C)C)c2c1,56*,.,.,.,.,.,87*
COc1ccccc1/C=N\Nc1ccccc1[N+](=O)[O-],50*,-16,99*,94*,90*,-72,6
O=C(NCc1ccccc1)C1Cc2c(-c3ccc(Cl)cc3)ccnc2O1 (centres undefined),30,.,.,.,.,.,.
SMILES,SENP8 block-1,Apaf1 inhib,SENP7 block,SENP6 block,SENP8 block-2,UBC13 polyUb,SENP8 inh conf
O=C(COC(=O)c1c(F)cccc1F)Nc1cccc(S(=O)(=O)N2CCCCC2)c1,14,.,.,.,.,.,.
COc1ccccc1OCCCn1c(=O)oc2ccc(C)cc21,41*,11,-10,-18,-5,-9,28
COc1ccc(OCC(=O)N/N=C2\CCCCc3ccccc32)cc1,3,10,-11,-17,-7,-4,.
CC1(C(=O)NS(=O)(=O)Cc2cccc(Cl)c2)CCN1C(=O)C1CCCCC1 (centres undefined),16,.,.,.,.,.,.
Cc1cc(C)nc(NNS(=O)(=O)c2ccc(F)c(Cl)c2)n1,36*,10,3,-9,-2,-5,14
Cc1noc(C)c1S(=O)(=O)N1CCC(C(=O)NCCN2CCC(C)CC2)CC1,41*,4,-2,-15,-1,1,12
CCOC(=O)c1c(NC(=O)Cc2ccccc2)sc2c1CC(C)(C)NC2(C)C,-14,27,-4,3,5,43,.
Cc1ccc2c(c1)c(/C=C/c1cc[n+](C)cc1)c(C)n2C,44*,-2,3,2,4,i,20
NC1=NC(=O)C(CC(=O)c2ccc(Cl)cc2)S1 (centres undefined),6,2,9,1,-2,2,.
CCCCNC(=O)c1ccc2nc(CC)c(N(C)Cc3cccs3)n2c1,-5,.,.,.,.,.,.
COc1ccc(-n2c(O)c(C=NCc3ccccn3)c3ccccc3c2=O)c(OC)c1,41*,-8,6,-13,-4,-2,27
CC(NCCCSc1ccccc1)C(O)c1ccc(O)cc1 (centres undefined),24,.,.,.,.,.,.
O=C(Nc1cccn(Cc2c(Cl)cccc2Cl)c1=O)c1c(Cl)cccc1Cl,10,-9,6,18,11,4,.
O=S(=O)(c1ccccc1C(F)(F)F)N1C=CC(C(F)(F)F)=NCC1,41*,.,.,.,.,.,8
Cc1ccc(OCC(=O)NCCN2CCOCC2)cc1C,43*,-2,6,3,8,-2,8
CCN(CC)S(=O)(=O)c1cc([N+](=O)[O-])ccc1NNC(=O)Nc1ccccc1OC,51*,7,2,-3,-1,26,25
COc1ccc2cc3[n+](cc2c1OC)CCc1cc2c(cc1-3)OCO2,53*!,39,10,4,9,-36,32
Nc1cc(N)cc(C(=O)c2ccccc2)c1,43*,.,.,.,.,.,77*
